The source of these data is ChEMBL document CHEMBL3785020, “Discovery of novel sesquistilbene indanone analogues as potent anti-inflammatory agents” (Eur J Med Chem, 2016).

In brackets after ≈: the same amount, converted by molar mass. Activity calls are given as the source filed them. The rule behind the calls is not given here.

In data set [1] the test system is RAW264.7. As to the kind of experiment: Antiinflammatory activity against LPS-induced mouse RAW264.7 cells assessed as inhibition of NO production at 50 uM preincubated for 4 hrs followed by LPS stimulation for 24 hrs by Griess reaction. The class given is functional. The procedure, abridged:
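RAW264.7 cells in DMEM with 5% FBS at 37 °C and 5% CO2 were pretreated at 50 µM for 4 h, then stimulated with or without LPS (1 µg/mL) for 24 h. Nitrite in the supernatant was measured by Griess reagent at 540 nm against a NaNO2 standard curve. At least three independent experiments, each in duplicate; means ± SEM.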
(In general: Nitrite, measured by Griess reagent, commonly stands in for NO production.)

Data set [2] deals with RAW264.7. As to the kind of experiment: Antiinflammatory activity against LPS-induced mouse RAW264.7 cells assessed as inhibition of NO production at preincubated for 4 hrs followed by LPS stimulation for 24 hrs by Griess reaction. The class given is functional, cell-based. The procedure, abridged: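 Cells were pretreated for 4 h, then stimulated with LPS (1 µg/mL) for 24 h. Supernatant was mixed with an equal volume of Griess reagent, and nitrite was read at 540 nm against a NaNO2 standard curve. IC50 was obtained by curve fitting.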

Data set [3] has as its system Mus musculus. As to the kind of experiment: (§1) Acute toxicity in ip dosed Kunming mouse after 14 days by Bliss method. Conditions: in vivo, 336 h. It is filed as organism-based.
The nature of data set [4]: Solubility in water at pH 7.4. It is filed as physicochemical.
Data set [5] in a line: Solubility in water at pH 6.8. It is filed as physicochemical.
Data set [6] relates to Mus musculus. As to the kind of experiment: Acute toxicity in po dosed Kunming mouse after 14 days by Bliss method. The settings on record: in vivo, 336 h.
Data set [7] is described as follows: Solubility in water at pH 1.2. It is filed as physicochemical.
Data set [8] relates to RAW264.7. As to the kind of experiment: Cytotoxicity against mouse RAW264.7 cells assessed as cell viability up to 50 uM by MTT assay. The class given is cell-based. The procedure, abridged:
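MTT assay after 12.5-50 µM treatment with LPS stimulation for 24 h. Medium was replaced, then MTT was added to a final 0.5 mg/mL and incubated 4 h at 37 °C. Formazan was dissolved in DMSO and absorbance read at 570 nm. At least three independent experiments in duplicate.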
A general note: Formazan colour is commonly taken as a measure of viable cells.

Data set [9] is described as follows: as §1. The class given is organism-based. The settings on record: Kunming, in vivo.
Data set [10] deals with Mus musculus. As to the kind of experiment: Acute toxicity in ip dosed Kunming mouse assessed as mortality after 7 days by Bliss method. It is filed as organism-based. The settings on record: in vivo, 168 h.
The nature of data set [11]: Lipophilicity, logP of the compound. The class given is physicochemical. The settings on record: octanol/water.
Data set [12] deals with RAW264.7. As to the kind of experiment: Antiinflammatory activity against LPS-induced mouse RAW264.7 cells assessed as downregulation of iNOS expression preincubated for 4 hrs followed by LPS stimulation for 24 hrs by Western blot analysis. It is filed as functional, cell-based. An outline of the steps: (§2)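 Cells serum-starved overnight, pretreated at 12.5-50 µM, then stimulated with LPS 1 µg/mL for 24 h. Whole-cell lysates were made in RIPA buffer with protease and phosphatase inhibitors, and 30 µg protein was loaded. Blots used iNOS (1:500) or COX-2 (1:10000) antibodies with HRP secondary and ECL detection. Signals were normalised to β-actin and expressed as fold of control. At least three independent experiments, each in duplicate.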
On the technique in general: In western blotting, separated proteins are transferred to a membrane and probed.

For data set [13], the system named is RAW264.7. As to the kind of experiment: Effect of ERK phosphorylation in LPS-induced mouse RAW264.7 cells preincubated with the compound followed by LPS-stimulation for 45 mins by Western blot analysis. The class given is cell-based.
The subject of data set [14] is RAW264.7. As to the kind of experiment: Inhibition of JNK phosphorylation in LPS-induced mouse RAW264.7 cells preincubated with the compound followed by LPS-stimulation for 45 mins by Western blot analysis. The class given is cell-based.
Data set [15] relates to RAW264.7. As to the kind of experiment: Antiinflammatory activity against LPS-induced mouse RAW264.7 cells assessed as downregulation of COX2 expression preincubated for 4 hrs followed by LPS stimulation for 24 hrs by Western blot analysis. It is filed as functional, cell-based. The procedure, abridged: as §2
Data set [16] concerns RAW264.7. As to the kind of experiment: Downregulation of TLR4 expression in LPS-induced mouse RAW264.7 cells preincubated with compound followed by LPS-stimulation for 45 mins by Western blot analysis. The class given is functional, cell-based.
Data set [17] deals with Transcription factor p65 (Mus musculus) (UniProt Q04207). As to the kind of experiment: Inhibition of LPS-stimulated NFkappaB p65 nuclear translocation in mouse RAW264.7 cells preincubated with compound followed by LPS-stimulation for 2 hrs by Western blot analysis. The class given is cell-based. The procedure, abridged: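 Cells were pretreated at 12.5-50 µM, then stimulated with LPS (1 µg/mL) for 2 h. Nuclear and cytoplasmic fractions were prepared with an extraction kit and blotted for NF-κB p65 (1:1000). β-actin was the cytoplasmic loading control and lamin the nuclear one. At least three independent experiments in duplicate.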

Data set [18] concerns the target MAP kinase p38 (Mus musculus) (UniProt P47811+O08911+Q9WUI1+Q9Z1B7). As to the kind of experiment: Effect of p38 phosphorylation in LPS-induced mouse RAW264.7 cells preincubated with the compound followed by LPS-stimulation for 45 mins by Western blot analysis. The class given is cell-based.

Chain of Transcription factor p65 (Mus musculus) (Q04207 whole entry): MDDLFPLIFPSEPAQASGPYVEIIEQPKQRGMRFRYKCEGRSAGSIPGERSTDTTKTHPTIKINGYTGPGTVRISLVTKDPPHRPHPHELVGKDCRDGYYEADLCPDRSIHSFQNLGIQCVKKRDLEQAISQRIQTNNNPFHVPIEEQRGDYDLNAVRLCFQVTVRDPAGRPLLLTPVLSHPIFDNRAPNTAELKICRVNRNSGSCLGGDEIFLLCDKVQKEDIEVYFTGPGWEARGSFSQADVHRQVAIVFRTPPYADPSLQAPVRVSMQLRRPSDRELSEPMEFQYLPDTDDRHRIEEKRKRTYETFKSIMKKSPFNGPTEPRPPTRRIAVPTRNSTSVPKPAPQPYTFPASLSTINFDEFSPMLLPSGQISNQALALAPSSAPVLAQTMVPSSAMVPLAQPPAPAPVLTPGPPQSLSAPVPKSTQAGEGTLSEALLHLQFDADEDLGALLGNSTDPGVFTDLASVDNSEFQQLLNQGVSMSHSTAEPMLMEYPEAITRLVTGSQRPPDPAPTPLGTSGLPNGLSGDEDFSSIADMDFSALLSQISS

The inhibition is the relative decrease from the control value, in per cent. For the compound `CCOc1ccc([C@@H]2c3cc(OC)ccc3C(=O)[C@H]2c2ccc(OC)cc2)cc1` (relative stereo), the inhibition at 50 µM in data set [1] came out at 84.4%.
Same read-out and setting: in the case of `COc1ccc([C@@H]2C(=O)c3ccc(OC)cc3[C@H]2c2ccc(F)cc2)cc1` it was 85.9%; in that of `COc1ccc([C@@H]2C(=O)c3ccc(OC)cc3[C@H]2c2ccc(C)cc2)cc1` (relative stereo), 47.4%.
Consider `COc1ccc([C@@H]2C(=O)c3ccc(OC)cc3[C@H]2c2cccc(F)c2)cc1` (relative stereo), for which, in data set [1], the inhibition at 50 µM worked out at 80%.
In general, IC50 refers to the concentration at which inhibition is half-maximal. For orientation: LD50 means the dose at which mortality reaches 50%. In the case of `COc1ccc(C2C(=O)c3ccc(OC)cc3C2c2ccccc2)cc1` (single isomer, unassigned; (-)) [listing 1 of 2 here], the IC50 in [2] (raw264.7) was 23.7 µM. In [3], this compound returned a 50% lethal dose (LD50) of 275 mg/kg.
With `COc1ccc([C@@H]2C(=O)c3ccc(OC)cc3[C@H]2c2ccc(C(F)(F)F)cc2)cc1` (relative stereo), the inhibition at 50 µM in [1] was 80%.
On the same count and under the same terms, under `COc1cc(OC)cc([C@@H]2c3c(OC)cc(OC)cc3C(=O)[C@H]2c2cc(OC)cc(OC)c2)c1` (relative stereo) stands 59.4%; under `COc1cc(OC)cc([C@@H]2C(=O)c3cc(OC)cc(OC)c3[C@H]2Cc2ccccc2)c1` (relative stereo), 86.9%; under `COc1cc(OC)cc([C@@H]2C(=O)c3cc(OC)cc(OC)c3[C@H]2c2ccccc2)c1` (relative stereo), 69.2%.
In the case of `COc1cc(OC)cc([C@@H]2C(=O)c3cc(OC)cc(OC)c3[C@H]2c2ccc(OC(F)(F)F)cc2)c1` (relative stereo), the inhibition at 50 µM in data set [1] was found to be 65.6%.
`COc1ccc([C@@H]2C(=O)c3ccc(OC)cc3[C@H]2c2ccc3ccccc3c2)cc1` (relative stereo): in [1], the inhibition at 50 µM stood at 58.7%.
The term solubility denotes the dissolved amount per volume that the medium holds. As usually defined, the logP is a log measure of how a compound divides between an organic and an aqueous phase. The low end stands for lower lipophilicity, the high end for higher lipophilicity. As to `COc1ccc(C2C(=O)c3ccc(OC)cc3C2c2ccccc2)cc1` (racemic) [listing 1 of 2 here], the solubility in [4] is 46.5 µg/mL (≈ 135 µM); in data set [5] it was 68.7 µg/mL (≈ 199 µM); in [7], 38.3 µg/mL (≈ 111 µM). For the same compound, the Activity result in data set [6] is reported as “Dose-dependent effect”; in data set [8], “Non-toxic”; in [10] it was “Toxic”. Moreover, the IC50 in [2] (Mus musculus, RAW264.7) worked out at 23.2 µM. In data set [9], this compound returned a 50% lethal dose (LD50) at 336 h of 275 mg/kg. Further, the inhibition at 50 µM in data set [1] was 87.6%. The compound further gave a logP in [11] of 1.77.
Turning to `COc1ccc([C@@H]2C(=O)c3ccc(OC)cc3[C@H]2C2CCCCC2)cc1` (relative stereo), in [1], the inhibition at 50 µM was 85.7%.
The same measure, in the same setting: in the case of `COc1ccc([C@@H]2C(=O)c3ccc(OC)cc3[C@H]2c2cc(OC)cc(OC)c2)cc1` (relative stereo) it was 51.6%; in that of `COc1cc(OC)cc([C@@H]2C(=O)c3cc(OC)cc(OC)c3[C@H]2C2CCCCC2)c1` (relative stereo), 77.3%.
Regarding `Oc1ccc(/C=C/c2cc(O)cc(O)c2)cc1` [RESVERATROL], in data set [1], the inhibition at 50 µM was 35%.
With `CCOC(=O)[C@@H]1c2c(OC)cc(OC)cc2C(=O)[C@H]1c1cc(OC)cc(OC)c1` (relative stereo), in data set [1], the inhibition at 50 µM was 64.6%.
With `COc1cc(OC)cc([C@@H]2C(=O)c3cc(OC)cc(OC)c3[C@H]2c2ccc(C(F)(F)F)cc2)c1` (relative stereo), the inhibition at 50 µM in [1] was found to be 71.8%.
On to `COc1ccc([C@@H]2c3cc(OC)ccc3C(=O)[C@H]2c2ccc(OC)cc2)cc1` (relative stereo), for which the inhibition at 50 µM in data set [1] was 79.3%.
As for `COc1cc(OC)cc([C@@H]2C(=O)c3cc(OC)cc(OC)c3[C@H]2c2ccc(F)cc2)c1` (relative stereo), the inhibition at 50 µM in data set [1] was found to be 77.3%.
With `COc1ccc(C2C(=O)c3ccc(OC)cc3C2c2ccccc2)cc1` (single isomer, unassigned; (+)) [listing 1 of 2 here], the IC50 in [2] (raw264.7) was determined as 23.5 µM.
For the compound `COc1cc(OC)cc([C@@H]2C(=O)c3cc(OC)cc(OC)c3[C@H]2c2ccc3ccccc3c2)c1` (relative stereo), in data set [1], the inhibition at 50 µM came out at 47.4%.
With `COc1cc(OC)cc(C2C(O)c3cc(OC)cc(OC)c3C2c2ccccc2)c1` (configuration not stated), the inhibition at 50 µM in [1] was found to be 76.3%.
Same read-out and setting: under `COc1ccc([C@@H]2C(=O)c3ccc(OC)cc3[C@H]2c2ccc(-c3ccccc3)cc2)cc1` (relative stereo) stands 57.5%.
On the same count and under the same terms, under `COc1ccc([C@@H]2c3c(OC)cc(OC)cc3C(=O)[C@H]2c2cc(OC)cc(OC)c2)cc1` (relative stereo) stands 61%.
For the compound `COc1cc(OC)cc([C@@H]2C(=O)c3cc(OC)cc(OC)c3[C@H]2c2cccc(F)c2)c1` (relative stereo), the inhibition at 50 µM in data set [1] came to 65.7%.
Still for that read-out and setting: under `CCOc1ccc([C@@H]2c3c(OC)cc(OC)cc3C(=O)[C@H]2c2cc(OC)cc(OC)c2)cc1` (relative stereo) stands 80.9%; under `COc1cc(OC)cc([C@@H]2C(=O)c3cc(OC)cc(OC)c3[C@H]2c2ccc(-c3ccccc3)cc2)c1` (relative stereo), 73.9%.
The same measure, in the same setting: in the case of `COc1cc(OC)cc([C@@H]2C(=O)c3cc(OC)cc(OC)c3[C@H]2c2ccc(OCc3ccccc3)cc2)c1` (relative stereo) it was 65.8%.
For the compound `COc1ccc(C2C(=O)c3ccc(OC)cc3C2c2ccccc2)cc1` (single isomer, unassigned; (+)) [listing 2 of 2 here], the inhibition entry in [2] is “Dose-dependent effect”.
Consider `COc1cc(OC)cc([C@@H]2C(=O)c3cc(OC)cc(OC)c3[C@H]2c2ccc(O)cc2)c1` (relative stereo), for which the inhibition at 50 µM in data set [1] amounted to 65.6%.
As to `COc1ccc(C2C(=O)c3ccc(OC)cc3C2c2ccccc2)cc1` (single isomer, unassigned; (-)) [listing 2 of 2 here], in data set [2], the inhibition result was “Dose-dependent effect”.
On to `COc1ccc([C@@H]2C(=O)c3ccc(OC)cc3[C@H]2c2ccc(OC(F)(F)F)cc2)cc1` (relative stereo), for which the inhibition at 50 µM in data set [1] was determined as 76.3%.
`COc1ccc(C2C(=O)c3ccc(OC)cc3C2c2ccccc2)cc1` (racemic) [listing 2 of 2 here]: the Activity entry in data set [12], in data set [15] and in [16] was “Dose-dependent effect” each time. Besides, the outcome in data set [13] and in data set [18] was inactive. For the same compound, the inhibition result in [14], in data set [2] and in data set [17] was “Dose-dependent effect” throughout.
For the compound `COc1cc(OC)cc([C@@H]2C(=O)c3cc(OC)cc(OC)c3[C@H]2c2ccc(C)cc2)c1`, in data set [1], the inhibition at 50 µM worked out at 83.3%.
